The source made the active and inactive calls. The calls are words filed in the database; no cut-off is given here.
Experiments:
Aurora kinase A [1] = target: T1, Aurora kinase A (Homo sapiens, UniProt O14965); assay: Binding affinity to Aurora kinase A catalytic domain by competition binding assay
T1 sequence (O14965 whole entry): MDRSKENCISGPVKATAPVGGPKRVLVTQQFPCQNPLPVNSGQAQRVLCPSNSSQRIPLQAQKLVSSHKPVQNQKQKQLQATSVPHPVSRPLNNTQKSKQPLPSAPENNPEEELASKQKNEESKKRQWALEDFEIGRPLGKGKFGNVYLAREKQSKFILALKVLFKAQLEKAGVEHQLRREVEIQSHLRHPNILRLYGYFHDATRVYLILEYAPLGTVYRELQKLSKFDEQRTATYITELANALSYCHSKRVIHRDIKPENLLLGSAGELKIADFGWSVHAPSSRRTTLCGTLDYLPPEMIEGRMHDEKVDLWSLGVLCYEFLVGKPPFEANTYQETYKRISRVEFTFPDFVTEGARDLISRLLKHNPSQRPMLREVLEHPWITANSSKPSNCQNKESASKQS

Aurora kinase B [2] = target: T2, Aurora kinase B (Homo sapiens, UniProt Q96GD4); assay: Binding affinity to Aurora kinase B catalytic domain by competition binding assay
T2 sequence (Q96GD4 whole entry, the tested form may be a part): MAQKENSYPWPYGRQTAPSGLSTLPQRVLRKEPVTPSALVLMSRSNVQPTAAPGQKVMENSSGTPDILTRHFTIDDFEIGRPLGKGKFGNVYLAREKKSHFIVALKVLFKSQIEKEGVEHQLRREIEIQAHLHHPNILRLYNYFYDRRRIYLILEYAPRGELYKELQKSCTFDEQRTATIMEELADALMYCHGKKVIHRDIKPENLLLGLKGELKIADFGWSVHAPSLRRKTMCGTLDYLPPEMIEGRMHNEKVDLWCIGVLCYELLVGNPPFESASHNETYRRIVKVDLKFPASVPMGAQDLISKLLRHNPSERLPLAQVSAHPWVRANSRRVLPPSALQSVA

Aurora kinase A [3] = target: T1, Aurora kinase A; assay: Inhibition of Aurora kinase A autophosphorylation in human HEK293 cells after 2 hrs by phosphor antibody readout assay; type: cell-based
[4] = Clearance in athymic Nu/Nu rat at 15 mg/kg, iv administered using TPPW as vehicle; type: ADME, organism-based; design: dose 15 mg/kg, route intravenous; conditions: in vivo
How it was run: (§1)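 Plasma from K3 EDTA blood at 5, 15, 30 min, 1, 2, 4, 6, 24 h; acetonitrile extraction with internal standard, LC-MS/MS on C8 column, 5-95% ACN gradient with 0.05% formic acid.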

[5] = Clearance in athymic Nu/Nu rat at 50 mg/kg, iv administered using TPPW as vehicle; type: ADME, organism-based; design: dose 50 mg/kg, route intravenous; conditions: in vivo; how it was run: as §1
[6] = Volume of distribution in Sprague-Dawley rat at 1 mg/kg, iv administered using PEG400/water as vehicle; type: ADME, organism-based; design: dose 1 mg/kg, route intravenous; conditions: in vivo
How it was run: (§2)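 SD rats fasted overnight, given 1 mg/kg iv in PEG400/water (3:1, v/v); three per arm. Blood into K3 EDTA at 5, 15, 30 min, 1, 2, 4, 6, 24 h, spun at 4 °C; plasma extracted with six volumes acetonitrile plus internal standard and quantified by LC-MS/MS (C8 column, formic acid/ACN gradient).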

[7] = Volume of distribution in Nu/Nu rat at 5 mg/kg, iv administered using TPPW as vehicle; type: ADME, organism-based; design: dose 5 mg/kg, route intravenous; conditions: in vivo; how it was run: as §1
[8] = Volume of distribution in Nu/Nu rat at 15 mg/kg, iv administered using TPPW as vehicle; type: ADME, organism-based; design: dose 15 mg/kg, route intravenous; conditions: in vivo; how it was run: as §1
[9] = Volume of distribution in Nu/Nu rat at 50 mg/kg, iv administered using TPPW as vehicle; type: ADME, organism-based; design: dose 50 mg/kg, route intravenous; conditions: in vivo; how it was run: as §1
[10] = AUC (0 to infinity) in Sprague-Dawley rat at 1 mg/kg, iv administered using PEG400/water as vehicle; type: ADME, organism-based; design: time infinity, dose 1 mg/kg, route intravenous; conditions: plasma; how it was run: as §2
[11] = AUC (0 to infinity) in Nu/Nu rat at 5 mg/kg, iv administered using TPPW as vehicle; type: ADME, organism-based; design: dose 5 mg/kg, route intravenous, time infinity; conditions: plasma; how it was run: as §1
[12] = AUC (0 to infinity) in Nu/Nu rat at 15 mg/kg, iv administered using TPPW as vehicle; type: ADME, organism-based; design: dose 15 mg/kg, route intravenous, time infinity; conditions: plasma; how it was run: as §1
[13] = AUC (0 to infinity) in Nu/Nu rat at 50 mg/kg, iv administered using TPPW as vehicle; type: ADME, organism-based; design: time infinity, dose 50 mg/kg, route intravenous; conditions: plasma; how it was run: as §1
[14] = Half life in Sprague-Dawley rat at 1 mg/kg, iv administered using PEG400/water as vehicle; type: ADME, organism-based; design: dose 1 mg/kg, route intravenous; conditions: in vivo; how it was run: as §2
[15] = Half life in Nu/Nu rat at 5 mg/kg, iv administered using TPPW as vehicle; type: ADME, organism-based; design: dose 5 mg/kg, route intravenous; conditions: in vivo; how it was run: as §1
[16] = Half life in Nu/Nu rat at 50 mg/kg, iv administered using TPPW as vehicle; type: ADME, organism-based; design: dose 50 mg/kg, route intravenous; conditions: in vivo; how it was run: as §1
Aurora kinase B [17] = target: T2, Aurora kinase B; assay: Inhibition of Aurora kinase B in human HCT116 cells assessed as induction of 8N polyploidy; type: cell-based; conditions: HCT-116
HCT-116 [18] = assay: Antitumor activity against human HCT116 cells xenografted in iv dosed athymic nude rat assessed as tumor growth inhibition administered every other day from day 10 post tumor-injection for 3 weeks relative to vehicle treated control; type: functional, organism-based
How it was run: (§3)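 Subcutaneous flank HCT-116 xenografts in nude rats; at Day 1 groups of 10 with mean tumor 301-306 mm³. Tail-vein iv in TPPW (2% Tween-80, 5% propylene glycol, 10% PG-400, 83% water) at 10 mL/kg, weight-adjusted: days 1,3,5,8,10,12,15,17,19 or days 1-4, 8-11, 15-18. Irinotecan control 100 mg/kg ip weekly ×3.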

HCT-116 [19] = assay: Antitumor activity against human HCT116 cells xenografted in athymic nude rat assessed as tumor stasis at 20 mg/kg, iv administered every other day from day 10 post tumor-injection for 3 weeks […]; type: functional, organism-based; design: dose 20 mg/kg
How it was run: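 HCT-116 flank xenografts in nude rats, groups of 10 at mean 301-306 mm³; iv tail-vein dosing in TPPW at 10 mL/kg on days 1,3,5,8,10,12,15,17,19; tumors followed after dosing stopped, study ending day 42 or day 60.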

HCT-116 [20] = assay: Antitumor activity against human HCT116 cells xenografted in athymic nude rat assessed as tumor growth inhibition at 5 mg/kg, iv administered every other day from day 10 post tumor-injection for 3 weeks relative to vehicle treated control; type: functional; conditions: read-out: TGI; how it was run: as §3
HCT-116 [21] = assay: Antitumor activity against human HCT116 cells xenografted in athymic nude rat assessed as tumor growth inhibition at 10 mg/kg, iv administered every other day from day 10 post tumor-injection for 3 weeks relative to vehicle treated control; type: functional; conditions: read-out: TGI; how it was run: as §3
HCT-116 [22] = assay: Antitumor activity against human HCT116 cells xenografted in athymic nude rat assessed as tumor growth inhibition at 20 mg/kg, iv administered every other day from day 10 post tumor-injection for 3 weeks relative to vehicle treated control; type: functional; conditions: read-out: TGI; how it was run: as §3
Rattus norvegicus [23] = assay: Toxicity in athymic nude rat bearing human HCT116 cells assessed body weight loss up to 20 mg/kg, iv administered every other day from day 10 post tumor-injection for 3 weeks; type: organism-based, HCT-116; design: dose 20 mg/kg, route intravenous; conditions: in vivo, 504 h; how it was run: as §3
HCT-116 [24] = assay: Antitumor activity against human HCT116 cells xenografted in athymic nude rat assessed as tumor growth inhibition at 5 mg/kg, iv administered QD for 4 days per week followed by 3 days off per week for 3 weeks; type: functional, organism-based; design: dose 5 mg/kg; how it was run: as §3
Rattus norvegicus [25] = assay: Toxicity in athymic nude rat bearing human HCT116 cells assessed as adverse effects at 2.5 mg/kg, iv administered QD for 4 days per week followed by 3 days off per week for 3 weeks; type: organism-based, HCT-116; design: dose 2.5 mg/kg, route intravenous; conditions: in vivo; how it was run: as §3
Aurora kinase C = target: T3, Aurora kinase C (Homo sapiens, UniProt Q9UQB9); assay: Binding affinity to Aurora kinase C
T3 sequence (Q9UQB9 whole entry): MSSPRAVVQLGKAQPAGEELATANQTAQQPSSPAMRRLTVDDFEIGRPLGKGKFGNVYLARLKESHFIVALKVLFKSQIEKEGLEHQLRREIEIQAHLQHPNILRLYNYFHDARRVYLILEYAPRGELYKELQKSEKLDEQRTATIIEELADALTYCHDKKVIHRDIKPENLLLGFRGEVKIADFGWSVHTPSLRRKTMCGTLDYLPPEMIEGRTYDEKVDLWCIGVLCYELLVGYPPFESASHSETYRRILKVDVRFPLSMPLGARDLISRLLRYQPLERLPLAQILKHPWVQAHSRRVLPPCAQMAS

Kd (Aurora kinase A [1]): 5.8 nM
Kd (Aurora kinase B [2]): 1.7 nM
IC50 (Aurora kinase A [3]): 1 nM
clearance [4]: 0.75 L/h/kg
clearance [5]: 0.314 L/h/kg
Vd [6]: 7 L/kg
Vd [7]: 0.7 L/kg
Vd [8]: 0.8 L/kg
Vd [9]: 0.62 L/kg
AUC(0-inf) [10]: 1.4 µM·h
AUC(0-inf) [11]: 7.7 µM·h
AUC(0-inf) [12]: 34.4 µM·h
AUC(0-inf) [13]: 181 µM·h
half-life [14]: 17.5 h
half-life [15]: 1.1 h
half-life [16]: 2.9 h
inhibition (Aurora kinase B [17]): Dose-dependent effect
Kd (Aurora kinase C): < 10 nM
Structure (SMILES): Cc1cc(Nc2nc(Sc3ccc(NC(=O)CN4CC[C@@H](C(=O)N5CCC(F)(F)C5)C4)cc3)nn3cccc23)n[nH]1
TGI (HCT-116 [18]): Active
Activity (HCT-116 [19]): Active
inhibition in vivo at 5 mg/kg (HCT-116 [20]): 45%
inhibition in vivo at 10 mg/kg (HCT-116 [21]): 60%
inhibition in vivo at 20 mg/kg (HCT-116 [22]): 85%
Activity (Rattus norvegicus [23]): Non-toxic
TGI (HCT-116 [24]): Active
Activity (Rattus norvegicus [25]): Non-toxic

— ChEMBL document CHEMBL2163334, “Discovery of highly potent and selective pan-Aurora kinase inhibitors with enhanced in vivo antitumor therapeutic index” (J Med Chem, 2012)
